A selection: hits, their analogues and other compounds. The true share with any hit is near 27%.
CYP2C19 act = cytochrome P450 2C19 (human) activation. P33261. recombinant CYP2C19, luciferin-H EGE luminescence; hits give high values; 0 = fully inhibited enzyme, 1 = untreated enzyme. activation factor at 5 µM. 96,000 tested, under 10 active;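 active = activation factor of at least 2 at 5 µM in the primary screen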;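 also: 0 = wells with 2.5 mM tranylcypromine and 1 = vehicle-only wells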
HIV Rev-RRE inh = HIV Rev-RRE protein-RNA interaction inhibition; Rev peptide-RRE RNA binding, FRET; P05866; hit rate 0.79% among 97,000; inhibition, % at 8 µM;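 active = inhibition above the screen-wide mean plus 3 SD, cut at about 35% in these data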;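 also: 0% = median DMSO wells and 100% = median Neomycin B control wells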
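Test system: Cy5-tagged RRE RNA duplex with fluorescein-tagged Rev peptide | Read-out: % inhibition of FRET ratio versus controls | Probe or stimulus: Labelled Rev peptide | Incubation: 5 min RNA-compound premix plus 15 min binding step, 25 °C | Technique: FRET fluorescence readout | Benchmarks: DMSO low control, neomycin B high control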
Cav32 inh = blocks human Cav3.2 T-type calcium channel | B-score at 10 µM | Cav3.2-expressing cells, Fluo-4 calcium fluorescence FDSS; hits give low values | hit rate 4% among 100,000 | O95180;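 active = single-dose well whose peak fluorescence ratio is a statistical outlier from its plate by either plate-standardised score or position-corrected B-score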
CYP2C9 act = activators of human CYP2C9. recombinant CYP2C9, luciferin-H conversion, luminescence; hits give high values; factor 1 = untreated enzyme, 0 = blocked. activation factor at 5 µM. hit rate 1.4% among 96,000;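 active = activation factor of 2 or more for CYP2C9 at a 5 µM dose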;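 also: 0 = sulfaphenazole-blocked wells and 1 = vehicle-only wells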
CYP2C19 inh = inhibitors of human CYP2C19. CYP2C19 Supersomes, luciferin-H EGE luminescence, 30 min. inhibition, % at 5 µM. hit rate 21% among 96,000. AID 778;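 active = CYP2C19 inhibition above a set limit at 5 µM in the primary screen, cut at about 50% in these data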;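 also: plate controls were negative control wells for no effect and 2.5 mM tranylcypromine positive control for full effect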
CYP2C9 inh = blocks human cytochrome P450 2C9; hit rate 20% among 96,000; CYP2C9 Supersomes, luciferin-H conversion, luminescence; inhibition, % at 5 µM; P11712;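 active = blocking of liver enzyme CYP2C9 beyond about 50% at 5 µM, limit read from the data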
* hit, by the source's call; . = no result shown; [ ] = another dose, or the depositor's remark.

SMILES | CYP2C19 act | HIV Rev-RRE inh | Cav32 inh | CYP2C9 act | CYP2C19 inh | CYP2C9 inh
O=C(CSc1nnc(COc2cccc3ccccc23)o1)N1CCN(C(=O)c2ccco2)CC1 | . | 5 | 0.54 | . | . | .
Nn1cc(-c2ccccc2)nc1SCC(=O)N1CCN(S(=O)(=O)c2ccccc2)CC1 | 0.6 | -4 | 2.1 | 0.9 | 41 | 7
CCOC(=O)C1=C(C)NC2=C(C(=O)CC(C)(C)C2)C1c1ccc2c(c1)CCCN2C (stereo unspecified) | 0.8 | 0 | -0.19 | 0.7 | 24 | 30
CCCCCCCCNC(=O)C(CCC(=O)OCc1ccccc1)NC(C)=O (stereo unspecified) | 0.3 | -7 | -3.3 | 0.9 | 75* | 7
CCO[C@H]1OC(C(=O)NCc2ccccc2)=C[C@@H](c2cn(C(C)=O)c3ccccc23)[C@@H]1CCCO | . | . | 0.013 | . | . | .
N#Cc1nc(-c2ccco2)oc1N1CCCC1 | 0.9 | -3 | 0.52 | 1.2 | 15 | -24
O=C(Nc1ccccc1)N1CCN(c2nc3ccccc3s2)CC1 | 0.4 | 6 | -3 | 0.4 | 63* | 59*
O=C(CSc1ccccn1)N1CCN(c2ccccc2)CC1 | 0 | 5 | 0.21 | 0.6 | 99* | 45
O=C(NN1C(=O)C2C(C1=O)C1C=CC2C12CC2)c1ccncc1 (stereo unspecified) | 0.5 | 6 | 0.44 | 0.7 | 52* | 28
Cc1ccccc1OC(C)c1nc(-c2ccccc2)no1 (stereo unspecified) | 0.3 | 15 | -0.054 | 0.3 | 70* | 73*
Cc1cc(C)n(C(=O)CNC(=O)Cc2ccccc2)n1 | 0.8 | 9 | 2.2 | 1.6 | 17 | -59
Cc1cccc(-n2c(SCc3cc(=O)n4c(C)cccc4n3)nc3[nH]ncc3c2=O)c1 | 0.7 | 11 | . | 1 | 28 | -2
O=C(CCn1c(=O)oc2ccccc21)NCc1ccc2c(c1)OCO2 | 0.7 | . | 0.34 | 1 | 26 | -3
COc1ccccc1N1CCN(C(=O)CSc2nc3ccccc3c(=O)n2CC2CCCO2)CC1 (stereo unspecified) | 0.8 | 0 | . | 0.3 | 22 | 66*
CCOC(=O)C1=NN(N=O)C2(CC(=O)N(c3cc(C)cc(C)c3)C2=O)C1 (stereo unspecified) | 1.2 | 2 | . | 1 | -19 | 5
O=C(OCc1ccccc1Cl)c1ccccc1C(=O)c1ccccc1 | 0.3 | 17 | -0.097 | 0.6 | 67* | 39
Cc1cccc(NC(=S)N2CCC(C(=O)c3ccc(F)cc3)CC2)c1C | 0.6 | -3 | -3.2 | 1 | 35 | -4
O=c1c2c3c(sc2n2cnnc2n1Cc1ccccc1)CN(Cc1ccccc1)CC3 | 0.3 | 35 | 0.7 | 0.3 | 66* | 74*
O=C(NCCCN1CCCC1)c1ccc(CSCc2cccc(Cl)c2)o1 | 0.9 | 1 | 0.059 | 1 | 10 | 1
COc1ccc(COC(=O)C2=C(C)NC(=O)NC2c2ccc(O)c(OC)c2)cc1 (stereo unspecified) | 0.3 | 0 | -1 | 0.4 | 70* | 62*
O=C(Cc1cccs1)NCc1ccc2c(c1)OCO2 | 0.1 | 7 | 0.024 | 0.6 | 92* | 38
O=C(NC1CCCCCC1)C1C2C=CC3(CN(Cc4cccnc4)C(=O)C13)O2 (stereo unspecified) | 1 | 2 | -0.84 | 0.9 | 3 | 6
COc1ccc2[nH]c(C)c(CCN3C(=O)OC(C)(C)C3(C)O)c2c1 (stereo unspecified) | 0 | -1 | 0.017 | 0.1 | 99* | 86*
COC(=O)c1c(NC(=O)Cc2cccs2)sc(C)c1C | 0.4 | . | -3.3 | 0.6 | 62* | 36
Oc1ccc(Nc2nc(NCC3CCCO3)c3ccccc3n2)cc1 (stereo unspecified) | 1 | 10 | -0.65 | 0.9 | 4 | 12
SMILES | CYP2C19 act | HIV Rev-RRE inh | Cav32 inh | CYP2C9 act | CYP2C19 inh | CYP2C9 inh
CC(C)(C)c1[nH]nc2c1C(c1ccoc1)C(C#N)=C(N)O2 (stereo unspecified) | 0.6 | 10 | . | 0.9 | 39 | 11
Cc1cccc(C2NC(=O)c3c(sc(C)c3C)N2)c1O (stereo unspecified) | 1.1 | 5 | 0.83 | 1.6 | -5 | -59
O=C(CNc1cccc(Cl)c1)c1ccc(Cl)cc1 | 0.1 | 3 | 0.15 | 0.9 | 86* | 15
Cc1cccc(NC(=O)N2CCN(Cc3ccccc3)CC2)c1 | . | -2 | 0.053 | . | . | .
S=C(c1ccc(-c2cc(Cl)ccc2Cl)o1)N1CCOCC1 | 0.7 | . | -2 | 1.8 | 32 | -82
O=c1cc(C(F)(F)C(F)F)oc2ccccc12 | 1.2 | 4 | 0.97 | 0.9 | -19 | 11
CCOc1ccc(OCC(=O)Nc2ccc(S(=O)(=O)Nc3cc(C)nc(C)n3)cc2)cc1 | 1.1 | -5 | 0.24 | 1 | -5 | -1
CCCN1Cc2cccc(C(=O)NCc3ccc4c(c3)OCO4)c2C1=O | 0.8 | . | -0.2 | 0.6 | 18 | 38
O=C(NNC(=O)c1cc(OCC(F)(F)F)ccc1OCC(F)(F)F)c1ccc(Cl)c(Cl)c1 | 1 | 15 | . | 0.9 | -2 | 5
COc1ccccc1NC(=O)N1CCC(c2nnc(SCC(N)=O)n2C)CC1 | 1.1 | 8 | 0.32 | 1 | -9 | -1
O=C(c1ccccn1)N(Cc1ccco1)C1(C(=O)NC2CCCC2)CCCCC1 | 1.1 | -1 | -2.1 | 0.9 | -5 | 10
Cc1cnc(NC(=O)c2cc3c(C)nn(-c4ccccc4)c3s2)s1 | 0.4 | -8 | -2.2 | 0.3 | 56* | 66*
Cc1ccc(SCC(=O)Nc2ccccc2C(=O)O)cc1 | 0.7 | 5 | -1.7 | 0.2 | 34 | 85*
Cc1ccccc1NC(=O)c1ccc(CN2CCc3ccccc3C2)cc1 | 0.7 | 7 | -6.7* | 0.7 | 32 | 27
O=C(CN(c1ccc2c(c1)OCCO2)S(=O)(=O)c1ccccc1)NCC1CCCO1 (stereo unspecified) | 0.6 | 5 | 0.8 | 0.2 | 35 | 77*
Cn1c(=O)c2c(nc(NCCO)n2C)n(C)c1=O | 0.9 | 4 | 1.1 | 0.9 | 13 | 12
Cn1c(C(=O)N2CCCc3ccccc32)cc2c(=O)n3ccccc3nc21 | 0.6 | 3 | . | 0.4 | 38 | 65*
CCOC(=O)C1CCN(Cc2c(F)cccc2Cl)CC1 | 0.8 | -1 | -0.22 | 0.8 | 18 | 17
O=C(NCCn1cc(SCc2ccc(F)cc2)c2ccccc21)c1ccccc1F | . | . | -4.7* | . | . | .
COc1ccc(N2CC(O)=C(c3nc4ccccc4s3)C2=N)cc1 | 0.9 | -1 | 0.24 | 1.1 | 11 | -7
CC1CCc2c(sc(N)c2C(=O)OC(C)C)C1 (stereo unspecified) | 0.9 | 2 | 0.01 | 1.4 | 10 | -44
CC1=C(C#N)C(c2cccnc2)C2=C(CC(c3ccc(Cl)cc3)CC2=O)N1 (stereo unspecified) | 0.1 | 6 | -0.026 | 0.3 | 92* | 73*
O=C(NCc1ccc2c(c1)OCO2)c1ccc(S(=O)(=O)N2CCCCC2)cc1 | 1 | 8 | -1.4 | 0.9 | 0 | 8
